{"data": "Experimental data from different studies", "target": "Dual specificity mitogen-activated protein kinase kinase 3 (MAP2K3, Homo sapiens, UniProt P46734)", "Sequence (P46734 1-347, as in one of the studies)": "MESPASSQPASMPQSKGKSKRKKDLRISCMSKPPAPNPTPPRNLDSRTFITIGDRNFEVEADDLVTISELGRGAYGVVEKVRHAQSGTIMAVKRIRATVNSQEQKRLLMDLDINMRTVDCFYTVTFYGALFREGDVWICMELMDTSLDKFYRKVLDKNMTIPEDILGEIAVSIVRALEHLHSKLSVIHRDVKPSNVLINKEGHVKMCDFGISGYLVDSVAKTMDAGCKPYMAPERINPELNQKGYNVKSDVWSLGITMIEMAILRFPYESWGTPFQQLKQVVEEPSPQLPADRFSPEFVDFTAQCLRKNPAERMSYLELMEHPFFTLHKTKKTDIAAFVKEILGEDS", "note": "Compare with care: the assays were run in different laboratories."}
{"SMILES": "COc1ncc2cc3ccccc3nc2c1C#N", "observed": "cell-free assay", "method": "competition with immobilised ligand", "concentration": "5 µM", "remaining binding [%]": 74}
{"SMILES": "CN(C)C(=O)Cn1cc(-c2nc([C@@](C)(c3ccc(-c4cnc(N)nc4)cc3)C3CC3)no2)cn1", "observed": "cell-free assay", "method": "competition with immobilised ligand", "concentration": "1 µM", "remaining binding [%]": 83}
{"SMILES": "c1cnn2ncc(-c3ccnc(N4CCC45COC5)n3)c2c1", "observed": "binding", "concentration": "1 µM", "remaining binding [%]": 31}
{"SMILES": "Cc1cnc(Nc2ccc(C(=O)N3CCC(N4CCCC4)CC3)cc2)nc1-c1cc2ccccc2s1", "observed": "binding", "method": "competition with immobilised ligand", "concentration": "1 µM", "remaining binding [%]": 42}
{"SMILES": "COc1cnc(Nc2cccc(S(N)(=O)=O)c2)nc1N1CCN(c2ccccc2)CC1", "observed": "binding", "method": "competition with immobilised ligand", "concentration": "1 µM", "remaining binding [%]": 79}
{"SMILES": "O=C(c1ccc(Nc2nccc(-c3cc4ccccc4s3)n2)cc1)N1CCC(N2CCCC2)CC1", "observed": "binding", "method": "competition with immobilised ligand", "concentration": "1 µM", "remaining binding [%]": 42}
{"SMILES": "C[C@@H](c1ccc(-n2cnc3c(N)ncnc32)cc1)N1CCc2nn(C)c(Cc3ccccc3)c2C1=O", "observed": "binding", "method": "competition with immobilised ligand", "concentration": "0.1 µM", "remaining binding [%]": 63}
{"SMILES": "CO[C@@H](C)c1c(Nc2ccc([C@@H](N(C)C(=O)C3CCS(=O)(=O)CC3)C(F)(F)F)cc2)cnc2cc(Cl)nn12", "observed": "cell-free assay", "method": "competition with immobilised ligand", "concentration": "1 µM", "remaining binding [%]": 90}
{"SMILES": "N[C@@H]1CCN(c2nccc(-c3cnn4ncccc34)n2)C1", "observed": "binding", "concentration": "1 µM", "remaining binding [%]": 59}
{"SMILES": "Nc1cnc(N2CCc3cc(S(=O)(=O)Nc4c(F)cc(Cl)cc4F)cc(N4CCCC4=O)c32)nc1", "observed": "cell-free assay", "method": "competition with immobilised ligand", "concentration": "1 µM", "remaining binding [%]": 100}
{"SMILES": "COc1ccnn2ncc(-c3ccnc(N(C)C)n3)c12", "observed": "binding", "concentration": "1 µM", "remaining binding [%]": 71}
{"SMILES": "CC1=C(C#N)[C@@H](c2ccc3[nH]nc(C)c3c2)C(C#N)=C(c2ccc(Cl)cc2)N1", "observed": "cell-free assay", "method": "competition with immobilised ligand", "concentration": "1 µM", "remaining binding [%]": 53.5}
{"SMILES": "CN(C)c1nccc(-c2cnc3ncccn23)n1", "observed": "binding", "concentration": "1 µM", "remaining binding [%]": 78}
{"SMILES": "c1cncc(-c2cccc(Nc3nccc(NC4CCCCC4)n3)c2)c1", "observed": "binding", "method": "competition with immobilised ligand", "concentration": "10 µM", "remaining binding [%]": 32}
{"SMILES": "O=C(NCC1CCOCC1)c1n[nH]cc1NC(=O)c1c(F)cccc1F", "observed": "binding", "method": "competition with immobilised ligand", "concentration": "1 µM", "remaining binding [%]": 64}
{"SMILES": "C[C@H](NC(=O)c1cnc2n1[C@](C)(Cc1ccc(C#N)cc1)C(=O)N2c1cc(Cl)c(F)c(Cl)c1)C(=O)NC1(c2ccccn2)CC1", "observed": "cell-free assay", "method": "competition with immobilised ligand", "concentration": "1 µM", "remaining binding [%]": 80}
{"SMILES": "CN(c1nccc(-c2cnn3ncccc23)n1)C1CC1", "observed": "binding", "concentration": "1 µM", "remaining binding [%]": 93}
{"SMILES": "O=C(c1ccc(Nc2ncc(Cl)c(-c3cc4ccccc4s3)n2)cc1)N1CCC(N2CCCC2)CC1", "observed": "binding", "method": "competition with immobilised ligand", "concentration": "1 µM", "remaining binding [%]": 43}
{"SMILES": "Nc1ncc2c(n1)-c1c([nH]c3ccc(C#CC4CC4)cc13)CCCC2", "observed": "binding", "method": "competition with immobilised ligand", "concentration": "1 µM", "remaining binding [%]": 93}
{"SMILES": "CN(C)c1ncnc(-c2ccc3nc(Nc4cc(CN5CCN(C(=O)CC(F)(F)F)CC5)ccn4)[nH]c3c2)c1Cl", "observed": "cell-free assay", "method": "competition with immobilised ligand", "concentration": "1 µM", "remaining binding [%]": 73}
{"SMILES": "C[C@H]1CCN(c2nccc(-c3cnn4ncccc34)n2)C1", "observed": "binding", "concentration": "1 µM", "remaining binding [%]": 69}
{"SMILES": "CCN1CCN(Cc2ccc(C(=O)Nc3ccc(C)c(Oc4ccc5c(c4)CC(=O)N5)c3)cc2C(F)(F)F)CC1", "observed": "binding", "method": "competition with immobilised ligand", "concentration": "1 µM", "remaining binding [%]": 100}
